# Key:
# PRC2 (Ezh1/2) = test: Histone H3; assay type: cell-based, human; settings: 92.1, 7 days GSK503, immunoblot
# In short: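 92.1 cells were treated with GSK503 for 7 days, and histones were isolated with a purification kit. Samples ran on 15% SDS-PAGE, were blotted to PVDF, blocked in 5% milk/TBST, and detected with IRDye-coupled secondary antibodies. H3K27me3 densitometry was normalized to total H3 and compared with DMSO control. Three independent experiments.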
# 92.1 cells = test: Block of FR-elicited re-differentiation; assay type: cell-based, human; settings: 92.1, 7 days GSK503 and 3 days FR
structure (smiles),measurement,setting,value
Cc1cc(C)c(CNC(=O)c2cc(-c3ccc(N4CCN(C)CC4)nc3)cc3c2c(C)cn3C(C)C)c(=O)[nH]1 [GSK503],Histone H3(Lys27) trimethylation,PRC2 (Ezh1/2),reduced
same,Ability of FR to re-differentiate cells (morphology and pigmentation),92.1 cells,blocked

# Reference: paper PMC6279241 (Science signaling, 2018)
